Screens from PubChem.
VIM-2 inhibitor – VIM-2 metallo-beta-lactamase inhibitors, primary screen, biochemical, epi-absorbance readout, Pseudomonas aeruginosa enzyme; inhibition, % at 5.6 µM; purified VIM-2, nitrocefin hydrolysis, epi-absorbance fluorescence; hit rate 0.89% among 290,000;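 active = inhibition above the mean of all tested compounds plus 3 SD, cutoff set per screening run, cut at about 7.5% in these data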;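 also: red hydrolysis product quenches plate fluorescence so inhibitors raise well fluorescence; 0% = enzyme with DMSO and 100% = DMSO without enzyme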
CHT block – inhibitors of human choline transporter CHT. CHT-expressing cells, membrane potential dye, choline response; stronger effect = lower value. High affinity choline transporter 1 (Homo sapiens), Q9GZV3. B-score at 10 µM. hit rate 0.86% among 310,000;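 active = B-score over 3 SD under the library average, and starting fluorescence ratio not unusually high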;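 also: choline stimulus applied at its EC90 after an EC20 pre-addition; B-score computed on integrated fluorescence ratio after choline addition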
Target sequence (Q9GZV3 whole entry, looked up): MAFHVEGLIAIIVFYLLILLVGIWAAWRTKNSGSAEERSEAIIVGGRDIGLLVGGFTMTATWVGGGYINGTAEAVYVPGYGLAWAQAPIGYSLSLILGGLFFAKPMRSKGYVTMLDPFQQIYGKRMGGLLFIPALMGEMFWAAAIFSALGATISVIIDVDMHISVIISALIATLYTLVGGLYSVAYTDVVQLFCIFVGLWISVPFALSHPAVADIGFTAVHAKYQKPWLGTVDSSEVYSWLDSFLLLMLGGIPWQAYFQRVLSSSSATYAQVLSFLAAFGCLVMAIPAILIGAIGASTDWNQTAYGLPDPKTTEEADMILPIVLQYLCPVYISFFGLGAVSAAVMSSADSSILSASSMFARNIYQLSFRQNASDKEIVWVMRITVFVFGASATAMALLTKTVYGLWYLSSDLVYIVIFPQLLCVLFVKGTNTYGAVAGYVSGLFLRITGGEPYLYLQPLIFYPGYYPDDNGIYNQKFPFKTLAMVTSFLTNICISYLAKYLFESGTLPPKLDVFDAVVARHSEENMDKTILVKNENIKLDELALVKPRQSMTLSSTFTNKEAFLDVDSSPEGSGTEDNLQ
TMEM16A act – TMEM16A chloride channel activators or potentiators, primary screen, cell-based, HTS | Anoctamin-1 (Mus musculus), Q8BHY3 | HEK293 TMEM16A/YFP-H148Q/I152L, iodide quench fluorescence; stronger effect = lower value | B-score at 10 µM | hit rate 0.3% among 340,000 | AID 623877, 2012;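 active = fluorescence-ratio B-score plate-corrected deviation score at least 3 library SD below zero, with starting fluorescence score within 5 deviations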;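 also: channel opened by trigger with iodide after compound preincubation; score built on the fluorescence ratio of max minus min over baseline; more negative score means more quench and so TMEM16A activation or potentiation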
CHT allo act – CHT positive allosteric modulators, primary screen, cell-based, membrane potential dye, choline EC20; High affinity choline transporter 1 (Homo sapiens), Q9GZV3; CHT-expressing cells; stronger effect = higher value; LV-AA mutant CHT in HEK293 cells; B-score at 10 µM; hit rate 0.49% among 310,000; AID 488977, 2010;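 active = initial fluorescence not abnormally high and integrated response B-score, plate-corrected, over 3 SD above library mean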
IMP-1 inhibitor – IMP-1 metallo-beta-lactamase inhibitors, primary screen, biochemical, epi-absorbance readout, Pseudomonas aeruginosa enzyme; inhibition, % at 5.6 µM; AID 1556, 2009; purified IMP-1, nitrocefin hydrolysis, epi-absorbance fluorescence; metallo-beta-lactamase IMP-1 (Pseudomonas aeruginosa); hit rate 0.45% among 290,000;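 active = inhibition above the mean plus 3 SD of all compounds in the same screening run, cut at about 4.5% in these data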;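 also: 0% = IMP-1 with DMSO and 100% = DMSO wells lacking enzyme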
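System: purified recombinant IMP-1 beta-lactamase. Medium: Zinc- and detergent-supplemented HEPES buffer, pH 7.1. Compound: one 5.6 µM dose […]. Schedule: 15 min preincubation plus 25 min reaction at 25 °C. Technique: Epi-absorbance fluorescence, 480 nm excitation, 530 nm emission.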
ANO1 block – TMEM16A chloride channel inhibitors, primary screen, cell-based, HTS; Anoctamin-1 (Mus musculus), Q8BHY3; HEK293 TMEM16A/YFP iodide influx fluorescence, ionomycin; normalized B-score (activity score, 25-100; higher = stronger inhibition) at 10 µM; hit rate 1.2% among 310,000; AID 588511, 2011;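 active = ratio plate-corrected score three or more library SD toward inhibition, starting fluorescence score within five deviations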;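 also: score derived from kinetic fluorescence span divided by baseline fluorescence per well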
CHT inh conf – CHT inhibitors, confirmation, cell-based, membrane potential dye, duplicate; shares compounds with CHT block; CHT-expressing cells, choline membrane potential dye; LV-to-AA substituted CHT, HEK293 cells; CHT activity remaining % of control (stronger effect = lower value), % at 10 µM; hit rate 70% among 2,400; AID 493221, 2011;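 active = choline transporter activity left, mean of duplicates at 10 µM, below buffer-only control mean minus 3 SD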;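 also: depolarization triggered by choline at its EC90 following an EC20 pre-addition; 0% = hemicholinium-3 full block and 100% = buffer-only control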
HEK293 CHT ctr – membrane potential effects in parental HEK293, counter-screen for CHT inhibitor project, cell-based, membrane potential dye. shares compounds with CHT block. choline response; active = decrease or increase beyond buffer ±3SD. membrane potential ratio readout (active if shifted either direction beyond buffer ±3SD; no single direction) at 10 µM. hit rate 4% among 2,400. AID 493222, 2011;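 also: parental cells lack the transporter so any hit is non-specific; ratio is peak minus trough fluorescence over baseline after EC90 choline challenge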
* = called active by the depositor; i = inactive; . = no result shown. An excerpt weighted towards active compounds, which were near 3.4% of everything screened.

SMILES | VIM-2 inhibitor | CHT block | TMEM16A act | CHT allo act | IMP-1 inhibitor | ANO1 block | CHT inh conf | HEK293 CHT ctr
CC(C)Oc1ccc(/C(O)=C2/C(=O)C(=O)N(CCN3CCNCC3)C2c2cccc([N+](=O)[O-])c2)cc1 (stereo unspecified) | -1 | i | i | i | -2 | i | . | .
O=C(CSc1nc2ccccc2[nH]1)c1ccc2c(c1)OCO2 | -1 | -6.1* | i | i | -3 | i | 36%* | i
CCOC(=O)N1CCN(Cc2ccc3c(c2)OCO3)CC1 | -1 | i | i | i | -1 | i | . | .
O=C(OC(C(=O)NCc1ccccc1)c1ccccc1F)c1ccco1 (stereo unspecified) | -1 | i | i | i | -2 | i | . | .
O=C(NNC(=S)NC1CCCCC1)c1ccccc1O | 0 | -5* | i | i | -3 | i | 53%* | i
Cc1nn(C(C)C(=O)NC(C)CCc2ccccc2)c(=O)c2cc3occc3n12 (stereo unspecified) | -1 | -6.9* | i | i | -3 | i | 55%* | i
CC1CCCCC1NC(=O)COC(=O)COc1ccccc1F (stereo unspecified) | . | . | i | . | . | . | . | .
O=c1[nH][nH]c(=O)c(Cl)c1Cl | . | . | i | . | . | . | . | .
CCN(CC)c1ccc2cc(-c3nnc(-c4ccc(Br)cc4)o3)c(=O)oc2c1 | -2 | . | . | . | -2 | . | . | .
CC(C)=CCc1c(O)cc2oc3c(CC=C(C)C)c(O)c(O)c(CC=C(C)C)c3c(=O)c2c1O | . | -6.5* | i | i | . | 100* | i | i
Cn1c(CN2CCCCC2)nc2cc(NC(=O)c3ccccc3Cl)ccc21 | -1 | -7.5* | i | i | -1 | i | 40%* | i
CC(=O)N1CCN(C(=O)CNC(=O)c2ccc(C)s2)CC1 | . | . | i | . | . | . | . | .
O=c1cc[nH]c2c1ccc1c(=O)cc[nH]c12 | -1 | i | i | i | -2 | i | . | .
Cn1cc(/C=C2\SC(=O)N(c3ccccc3)C2=O)c2ccccc21 | -2 | -6.5* | i | i | -2 | i | i | i
Cc1ccccc1C(=O)c1cccn1CC(=O)NC(C)c1ccccc1 (stereo unspecified) | -2 | -6.8* | i | i | -4 | i | 35%* | i
O=C(O)c1cccc2c1C(=O)c1cc([N+](=O)[O-])ccc1-2 | . | . | i | . | . | . | . | .
CCCCCC(=O)c1ccc(O)cc1O | -2 | -6.1* | i | i | -2 | i | 55%* | i
CCc1cc(CC)c(/C=N/NC(N)=O)c(CC)c1/C=N/NC(N)=O | -4 | -9.3* | i | i | -2 | i | 19%* | i
Cc1ccc(C)[n+](CC(=O)c2ccc(-c3ccccc3)cc2)c1 | -2 | -4.9* | i | i | -2 | i | 25%* | i
C=CCN(c1ccccc1OC)S(=O)(=O)c1cccc(C(=O)NCC(c2ccc(OC)cc2)N2CCCC2)c1 (stereo unspecified) | . | . | i | . | . | . | . | .
CCc1cccc(C)c1NC(=O)c1ccc(CN2CCc3ccccc3C2)cc1 | 1 | -5.4* | i | i | -2 | i | 71%* | i
CCN1CCn2c3c(c4cccc(C)c42)CCCC31 (stereo unspecified) | -2 | -11* | i | i | -2 | i | 36%* | i
COC(=O)CCCCCCCCCC[N+]1(C)CCCCC1 | -1 | -5.1* | i | i | -3 | i | 42%* | i
Cc1ccc(S(=O)(=O)NCCC(=O)N2CCC(Cc3ccccc3)CC2)cc1 | . | i | i | i | . | i | i | i
O=C(C[n+]1cccc(Br)c1)c1ccccc1 | -3 | -6* | i | i | -2 | i | 18%* | i
SMILES | VIM-2 inhibitor | CHT block | TMEM16A act | CHT allo act | IMP-1 inhibitor | ANO1 block | CHT inh conf | HEK293 CHT ctr
COC(=O)c1ccc(N)cc1O | -2 | i | i | i | -5 | i | . | .
COC(=O)NNC(=S)NCc1ccc(C)cc1 | 0 | -6.7* | i | i | -4 | i | i | i
O=[N+]([O-])c1ccc(Sc2ncc3ccccn23)nc1 | 0 | -13* | i | i | -2 | i | 7.7%* | i
CC(NC(=O)c1ccc(Br)cc1)c1ccc2c(c1)CCCC2 (stereo unspecified) | -2 | -9.7* | i | i | -1 | i | i | i
COc1cc(/C=C2\SC(=S)N(NC(=O)c3ccncc3)C2=O)ccc1O | -6 | -9.8* | i | i | -8 | i | -0.4%* | -8.5*
CCN(C(=O)COC(=O)c1cccc(S(=O)(=O)NCc2ccccc2)c1)c1ccccc1 | . | . | i | . | . | . | . | .
Cc1ccc(C(=O)NCCc2nnc3ccc(NCCCN4CCOCC4)nn23)cc1 | -3 | i | i | i | -3 | i | . | .
Cc1ccc(CNc2ncc(-c3ccccc3)n2C)o1 | -1 | -5.1* | i | i | -1 | i | 34%* | i
Cc1cccc(N2CCN(C(=O)C3CCN(c4ncnc5c4nc4n5CCCCC4)CC3)CC2C)c1 (stereo unspecified) | 0 | -5* | i | i | -1 | i | 43%* | i
Cn1c(=O)c2c(nc(SCCN3CCOCC3)n2Cc2ccc(F)cc2)n(C)c1=O | 2 | i | i | i | -1 | i | . | .
CC(C)OC(=O)CN1CCN(S(=O)(=O)c2cc(Cl)ccc2Cl)CC1 | 0 | -6.4* | i | i | 0 | i | 66%* | i
COc1ccc(NC(=O)CN2CCN(CC(=O)Nc3ccc(OC)cc3)CC2)cc1 | -3 | i | i | i | -2 | i | . | .
